# Experimental data from different studies.
# Compare with care: the assays were run in different laboratories.
# Target: Serine/threonine-protein kinase 35 (STK35, Homo sapiens, UniProt Q8TDR2)
Structure (SMILES),observed,method,concentration,remaining binding [%]
C=CC(=O)N1CCC(C(=O)NCC(=O)N2CCN(c3nc(-c4cnc(N)nc4C(F)F)nc(N4CCOCC4)n3)CC2)CC1,binding,competition with immobilised ligand,1 µM,93
O=C(NCC1CCOCC1)c1n[nH]cc1NC(=O)c1c(F)cccc1F,binding,competition with immobilised ligand,1 µM,92
CC1CCCN1c1nccc(-c2cnn3ncccc23)n1 (stereo not shown),binding,,1 µM,88
COc1ccc2cc(OCC3(C(=O)O)CN(C(=O)c4ccc(F)cc4)C3)ccc2c1,cell-free assay,competition with immobilised ligand,1 µM,100
COc1ccnn2ncc(-c3ccnc(N(C)C)n3)c12,binding,,1 µM,95
CCOC(=O)c1cc2cc(-c3cc(C(=O)NCc4ccc(C(=O)O)cc4)nn3C)ccc2[nH]1,cell-free assay,competition with immobilised ligand,0.1 µM,94
FC(F)(F)Oc1cccc(-c2cnc3ccc(-c4ccncc4)nn23)c1,binding,competition with immobilised ligand,5 µM,100
C[C@@H](c1ccc(-n2cnc3c(N)ncnc32)cc1)N1CCc2nn(C)c(Cc3ccccc3)c2C1=O,binding,competition with immobilised ligand,0.1 µM,83
C[C@H]1CCN(c2nccc(-c3cnn4ncccc34)n2)C1,binding,,1 µM,100
COc1cnc(Nc2cccc(S(N)(=O)=O)c2)nc1N1CCN(c2ccccc2)C(=O)C1,binding,competition with immobilised ligand,1 µM,100
N[C@H]1CCN(c2nccc(-c3cnn4ncccc34)n2)C1,binding,,1 µM,89
CCN1CCN(Cc2ccc(C(=O)Nc3ccc(C)c(Oc4ccc5c(c4)CC(=O)N5)c3)cc2C(F)(F)F)CC1,binding,competition with immobilised ligand,1 µM,72
O=C(Nc1cccnn1)N1CCC(=Cc2cccc(Oc3ccc(C(F)(F)F)cn3)c2)CC1,cell-free assay,competition with immobilised ligand,1 µM,100
O=C(c1ccc(Nc2ncc(Cl)c(-c3ccc(Cl)s3)n2)cc1)N1CCC(N2CCCC2)CC1,binding,competition with immobilised ligand,1 µM,99
CN(C)C(=O)Cn1cc(-c2nc(C3(c4ccc(-c5cnc(N)nc5)cc4)CC3)no2)cn1,cell-free assay,competition with immobilised ligand,1 µM,94
c1cncc(-c2cccc(Nc3nccc(NC4CCCCC4)n3)c2)c1,binding,competition with immobilised ligand,10 µM,86
O=C(NCCCN1CCOCC1)c1ccc(Nc2ncc(Cl)c(-c3ccc(Cl)s3)n2)cc1,binding,competition with immobilised ligand,1 µM,100
Cc1cnn2ncc(-c3ccnc(N(C)C)n3)c2c1,binding,,1 µM,100
CCC(=O)N[C@H]1CC[C@@H](C(=O)N(C)c2ccc(-c3nc4ccccc4o3)cc2)C1,cell-free assay,competition with immobilised ligand,1 µM,88
O=C(NCCCN1CCOCC1)c1ccc(Nc2nccc(-c3cc4ccccc4s3)n2)cc1,binding,competition with immobilised ligand,1 µM,92
CN(CCCC(F)(F)F)c1nccc(-c2cnn3ncccc23)n1,binding,,1 µM,100
Cc1nccc(COC(=O)N2C[C@@H]3[C@@H](CNC(=O)c4ccc5[nH]nnc5c4)[C@@H]3C2)n1,cell-free assay,competition with immobilised ligand,1 µM,83
